The target in test [1] is gp41 hydrophobic pocket (Fe(envC)3) (Human immunodeficiency virus type 1 group M subtype B, UniProt P04578). The test is described as follows: Surface plasmon resonance. As to conditions: for kd: SPR 1:1 binding kinetic analysis, RUmax fixed; for kd1 / kd2: bivalent binding model. It counts as binding, HIV-1. (In general: SPR reads the build-up and loss of mass on a sensor chip optically.)

The next test concerns HIV-1 Ba-L and IIIB. The test is described as follows: Virus-cell fusion. It counts as cell-based. As to conditions: for activity against VCF: result in words; for IC50: Human immunodeficiency virus 1, BAL|IIIB, read-out: IC50 against VCF. In a few lines: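 MAGI-CCR5 cells, 10,000 per well, grown overnight in DMEM with 10% FBS. Medium replaced with test compound at 6 dilutions, each in triplicate. HIV-1 Ba-L (CCR5-tropic) or IIIB (CXCR4-tropic) added at ~10 TCID50/well. Assay run at 2% serum and incubated 48 h. Read-out is Tat-induced β-Gal expression by chemiluminescence.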

For another test, the system named is HIV-1 Ba-L. The test is described as follows: CCR5-tropic MAGI antiviral assay. As to conditions: Ba-L virus. It counts as cell-based.
The subject of a further test is HIV-1 IIIB. The test is described as follows: CXCR4-tropic MAGI antiviral assay. It counts as cell-based. As to conditions: IIIB virus.
In test [2] the target is gp41 hydrophobic pocket (Fe(env2.0)3) (Human immunodeficiency virus type 1 group M subtype B, UniProt P04578). The test is described as follows: Fluorescence competitive binding assay for the hydrophobic pocket, Fe. On the set-up: species or system HIV-1. The note with it: for Ki: Inhibition constant KI, dimers, 1:1 binding model with Rt = 7.2 µM, poor fit; for improvement (reduction) of KI over the respective monomer: compared with monomers 3 and 4.

The test system of a further test is HXB2 Env. The note with it: read-out: IC50 CCF; cell-cell fusion, three-subunit peptidomimetics; cited from earlier work.

For the molecule `Nc1ccc(C(=O)N[C@@H](Cc2c[nH]c3ccccc23)C(=O)O)cc1OCCc1c[nH]c2ccccc12` [Compound 3, H2N-[Trp]-Trp-OH], the kd in test [1] is 0.834 s⁻¹. Besides, in the test with HIV-1 Ba-L and IIIB, the “activity against VCF” value was “ineffective”.

Molecule `Nc1ccc(C(=O)N[C@@H](Cc2c[nH]c3ccccc23)C(=O)O)cc1OCc1ccc(Cl)cc1` [Compound 4, H2N-[Phe4Cl]-Trp-OH] showed a kd in test [1] of 0.820 s⁻¹. Further, in the test with HIV-1 Ba-L and IIIB, the “activity against VCF” value is given as “ineffective”.

A word on the IC50: it is the concentration needed to halve the response being measured. Broadly, the Ki is a dissociation constant, usually derived from enzyme kinetics or from competition with a known ligand. A higher Ki goes with weaker binding. For `O=C(CCC(=O)Nc1ccc(C(=O)N[C@@H](Cc2c[nH]c3ccccc23)C(=O)O)cc1OCCc1c[nH]c2ccccc12)NCCOCCOCCOCCNC(=O)CCC(=O)Nc1ccc(C(=O)N[C@@H](Cc2c[nH]c3ccccc23)C(=O)O)cc1OCCc1c[nH]c2ccccc12` [Compound 7], in test [1], the kd came to 0.060 s⁻¹, the kd1 came out at 0.0869 s⁻¹ and the kd2 is 0.0145 s⁻¹. The “residual fusion activity at plateau of antiviral activity” value with HIV-1 Ba-L is recorded as ~ 20%. Further, the IC50 with HIV-1 Ba-L and IIIB fell in the range of 3 to 5 µM. The “residual fusion activity at plateau of antiviral activity” value with HIV-1 IIIB is ~ 6%. The molecule also showed a Ki in test [2] of 1 µM.

Regarding `O=C(CCC(=O)Nc1ccc(C(=O)N[C@@H](Cc2c[nH]c3ccccc23)C(=O)O)cc1OCc1ccc(Cl)cc1)NCCOCCOCCOCCNC(=O)CCC(=O)Nc1ccc(C(=O)N[C@@H](Cc2c[nH]c3ccccc23)C(=O)O)cc1OCc1ccc(Cl)cc1` [Compound 8], in test [1], the kd turned out to be 0.037 s⁻¹, the kd1 is 0.0638 s⁻¹ and the kd2 was determined as 0.0033 s⁻¹. Further, the IC50 in the test with HIV-1 Ba-L and IIIB lay within 3 to 5 µM. The Ki in test [2] came out at 5.3 µM.

Regarding `O=C(CCc1c[nH]c2ccccc12)NCCCCCC(=O)Nc1ccc(C(=O)N[C@@H](Cc2c[nH]c3ccccc23)C(=O)O)cc1OCCc1c[nH]c2ccccc12` [Compound 10], the kd in test [1] worked out at 0.093 s⁻¹. In addition, the IC50 in the test on HIV-1 Ba-L and IIIB was in the range of 13 to 17 µM. In addition, in test [2], the “improvement (reduction) of KI over the respective monomer” value was determined as 6 fold.

For the molecule `O=C(CCc1c[nH]c2ccccc12)NCCCCCC(=O)Nc1ccc(C(=O)N[C@@H](Cc2c[nH]c3ccccc23)C(=O)O)cc1OCc1ccc(Cl)cc1` [Compound 11], the kd in test [1] is 0.186 s⁻¹. Further, in the test on HIV-1 Ba-L and IIIB, the IC50 fell in the range of 13 to 17 µM. In addition, the “improvement (reduction) of KI over the respective monomer” value in test [2] is on record as 6 fold.

With H2N-Asn-[Trp]-Trp-COOH, the IC50 in the test with HXB2 Env was 6 µM.

Turning to H2N-Trp-[Trp]-Leu-COOH, the IC50 in the test with HXB2 Env is 5 µM.

Values taken from publication PMC5260928 (Bioorganic & medicinal chemistry, 2016).
